Results as given in ChEMBL document CHEMBL3244395, “Antimycotic imidazoles. 2. Synthesis and antifungal properties of esters of 1-[2-hydroxy(mercapto)-2-phenylethyl]-1H-imidazoles” (J Med Chem, 1978).
Converted amounts (≈) assume the structure as drawn. The source made the active and inactive calls. The rule behind the calls is not given here.

What was measured:
[1] = Lipophilic-hydrophilic balance, Rm of the compound assessed as change in compound Rm to miconazole Rm by reverse-phase TLC method; type: physicochemical
Microsporum audouinii = test: Antifungal activity against Microsporum audouinii assessed as lowest concentration required for total inhibition broth dilution assay; type: functional; details: read-out: MIC100
In short: (§1)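 Broth dilution against dermatophytes, C. albicans ATCC 10231 and 14053, and C. neoformans. The end point is the lowest concentration with total inhibition. "<" marks the lowest level tested, and ">" marks partial growth at that dilution.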

Epidermophyton floccosum = test: Antifungal activity against Epidermophyton floccosum assessed as lowest concentration required for total inhibition broth dilution assay; type: functional; details: read-out: MIC100; in short: as §1
[2] = tested on: Trichophyton mentagrophytes; test: Antifungal activity against Trichophyton mentagrophytes assessed as lowest concentration required for total inhibition broth dilution assay; type: functional; details: read-out: MIC100; in short: as §1
Candida albicans [3] = test: Antifungal activity against Candida albicans ATCC 10231 assessed as lowest concentration required for total inhibition by broth dilution assay; type: functional; details: read-out: MIC100; in short: as §1
Candida albicans [4] = test: Antifungal activity against Candida albicans ATCC 14053 assessed as lowest concentration required for total inhibition by broth dilution assay; type: functional; details: read-out: MIC100; in short: as §1
Cryptococcus neoformans = test: Antifungal activity against Cryptococcus neoformans assessed as lowest concentration required for total inhibition by broth dilution assay; type: functional; details: read-out: MIC100; in short: as §1
Staphylococcus aureus = test: Antibacterial activity against Staphylococcus aureus ATCC 12600 assessed as lowest concentration required for total inhibition by broth microdilution assay; type: functional; details: read-out: MIC100
In short: (§2)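 Broth microdilution against the listed ATCC […] strains. The value is the lowest concentration giving total inhibition. "<" marks the lowest level tested, and ">" marks partial growth at that dilution.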

Enterococcus faecalis = test: Antibacterial activity against Streptococcus faecalis ATCC 14506 assessed as lowest concentration required for total inhibition by broth microdilution assay; type: functional; details: read-out: MIC100; in short: as §2
Cutibacterium acnes = test: Antibacterial activity against Corynebacterium acnes ATCC 11828 assessed as lowest concentration required for total inhibition by broth microdilution assay; type: functional; details: read-out: MIC100; in short: as §2
[5] = tested on: Erysipelothrix rhusiopathiae; test: Antibacterial activity against Erysipelothrix insidiosa ATCC 19414 assessed as lowest concentration required for total inhibition by broth microdilution assay; type: functional; details: read-out: MIC100; in short: as §2
Pasteurella multocida = test: Antibacterial activity against Pasteurella multocida ATCC 19427 assessed as lowest concentration required for total inhibition by broth microdilution assay; type: functional; details: read-out: MIC100; in short: as §2
Candida albicans [6] = test: Antifungal activity against Candida albicans in mouse vaginal infection model compound applied intravaginally as 2% formulation in an aqueous propylene glycol cream for 4 days bid; type: functional, organism-based; details: Vagina
In short: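 Mice with vaginal C. albicans infection, following Wildfeuer's method. The compound was applied intravaginally as a 2% formulation in an aqueous propylene glycol cream, twice daily for 4 days. Read-out was animals cured over total number infected.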

Nannizzia gypsea = test: Antifungal activity against Microsporum gypseum assessed as lowest concentration required for total inhibition broth dilution assay; type: functional; details: read-out: MIC100; in short: as §1
[7] = silicone oil-impregnated silica gel, MeCN-H2O-AcOH

SMILES | deltaRm [1, 7] | MIC (Microsporum audouinii) | MIC (Epidermophyton floccosum) | MIC [2] | MIC (Candida albicans [3]) | MIC (Candida albicans [4]) | MIC (Cryptococcus neoformans) | MIC (Staphylococcus aureus) | MIC (Enterococcus faecalis) | MIC (Cutibacterium acnes) | MIC [5] | MIC (Pasteurella multocida) | MIC (Nannizzia gypsea) | deltaRm ([1]; octanol/water) | Activity (Candida albicans [6])
CCOC(=S)SC(Cn1ccnc1)c1ccc(Cl)cc1Cl.O=[N+]([O-])O (stereo not given) | -0.27 | 5 µg/mL | < 0.1 µg/mL | < 0.1 µg/mL | 50 µg/mL | 50 µg/mL | 1 µg/mL | – | – | – | – | – | – | – | –
O=C(O)C(=O)O.O=C(OC(Cn1ccnc1)c1ccc(Cl)cc1Cl)c1ccc([N+](=O)[O-])cc1 (stereo not given) | -0.54 | 33 µg/mL | 0.33 µg/mL | 10 µg/mL | > 300 µg/mL | > 300 µg/mL | – | – | – | – | – | – | – | – | –
O=C(OC(Cn1ccnc1)c1ccc(Cl)cc1)c1ccc(Cl)cc1.O=[N+]([O-])O (stereo not given) | -0.31 | 100 µg/mL | 100 µg/mL | > 100 µg/mL | > 100 µg/mL | > 100 µg/mL | 10 µg/mL | – | – | – | – | – | – | – | –
O=C(O)C(=O)O.O=C(OC(Cn1ccnc1)c1ccc(Cl)cc1)c1ccccc1Cl (stereo not given) | -0.49 | 50 µg/mL | 5 µg/mL | 10 µg/mL | 100 µg/mL | 100 µg/mL | – | – | – | – | – | – | – | – | –
CCCCCCCC(=O)SC(Cn1ccnc1)c1ccc(Cl)cc1Cl.O=C(O)C(=O)O (stereo not given) | 0.44 | – | < 0.1 µg/mL | 10 µg/mL | 10 µg/mL | 10 µg/mL | < 1 µg/mL | 3 µg/mL | 30 µg/mL | 100 µg/mL | 30 µg/mL | 1 µg/mL | 30 µg/mL | – | inactive

The next lines start with results.

deltaRm [1, 7] | MIC (Microsporum audouinii) | MIC (Epidermophyton floccosum) | MIC [2] | MIC (Candida albicans [3]) | MIC (Candida albicans [4]) | MIC (Cryptococcus neoformans) | MIC (Staphylococcus aureus) | MIC (Enterococcus faecalis) | MIC (Cutibacterium acnes) | MIC [5] | MIC (Pasteurella multocida) | MIC (Nannizzia gypsea) | deltaRm ([1]; octanol/water) | SMILES | Activity (Candida albicans [6])
-0.52 | 100 µg/mL | 10 µg/mL | 10 µg/mL | > 100 µg/mL | > 100 µg/mL | – | – | – | – | – | – | – | – | O=C(O)C(=O)O.O=C(Oc1ccc(Cl)cc1)OC(Cn1ccnc1)c1ccc(Cl)cc1 (stereo not given) | –
0 | – | < 0.1 µg/mL | 3 µg/mL (≈ 7.21 µM) | 30 µg/mL (≈ 72.1 µM) | 30 µg/mL (≈ 72.1 µM) | < 0.3 µg/mL | 1 µg/mL (≈ 2.4 µM) | 10 µg/mL (≈ 24 µM) | 10 µg/mL (≈ 24 µM) | 3 µg/mL (≈ 7.21 µM) | < 0.1 µg/mL | 3 µg/mL (≈ 7.21 µM) | – | Clc1ccc(COC(Cn2ccnc2)c2ccc(Cl)cc2Cl)c(Cl)c1 (stereo not given) [MICONAZOLE] | Active
-0.03 | – | < 0.1 µg/mL | 10 µg/mL | 10 µg/mL | 10 µg/mL | < 1 µg/mL | 3 µg/mL | 100 µg/mL | > 100 µg/mL | > 100 µg/mL | 1 µg/mL | 30 µg/mL | – | O=C(SC(Cn1ccnc1)c1ccc(Cl)cc1Cl)c1ccc(Cl)cc1.O=[N+]([O-])O (stereo not given) | Active
– | 10 µg/mL | 1 µg/mL | 10 µg/mL | 50 µg/mL | 50 µg/mL | – | – | – | – | – | – | – | -0.42 | O=C(Cc1ccc(Cl)cc1)OC(Cn1ccnc1)c1ccc(Cl)cc1.O=C(O)C(=O)O (stereo not given) | –
-0.05 | – | < 0.1 µg/mL | 30 µg/mL | 100 µg/mL | 30 µg/mL | 1 µg/mL | – | – | – | – | – | 30 µg/mL | – | CCCCCC(=O)SC(Cn1ccnc1)c1ccc(Cl)cc1Cl.O=[N+]([O-])O (stereo not given) | inactive
